Results published in ChEMBL document CHEMBL5303300, “EUbOPEN Chemogenomics Library - Multiplex” (2023).
Where “and” joins values, the source holds several entries; their conditions need not be identical. Equal entries are not always repeated.

Experiments:
[1] = tested on: Fibroblast; experiment: Multiplex assay against human fibroblast; format: toxicity, cell-based; conditions: number of replicates 2
Summary of the method: (§1)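 Four dyes were applied at seeding to live cells: Hoechst33342, BioTracker Green Microtubule Cytoskeleton Dye, MitoTracker Red and Annexin V Alexa Fluor 680. Imaging after compound addition used a CQ1 microscope at 37°C and 5% CO2. CellPathfinder machine-learning gating then sorted cells into Hoechst high-intensity objects or normal cells, normal cells into healthy, pyknosed or fragmented nuclei, and pyknosed cells into mitotic or apoptotic, with tubulin, mitochondrial-mass and membrane-permeability phenotypes given as per cents of healthy-nucleus cells.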

[2] = tested on: U2OS; experiment: Multiplex assay against U2OS; format: toxicity, cell-based; conditions: human, number of replicates 2; summary of the method: as §1
[3] = 24 h, 1 µM, compound concentration 1 uM
[4] = 24 h, 10 µM, compound concentration 10 uM
[5] = 48 h, 1 µM, compound concentration 1 uM
[6] = 48 h, 10 µM, compound concentration 10 uM
[7] = 12 h, 1 µM, compound concentration 1 uM
[8] = 12 h, 10 µM, compound concentration 10 uM

## O=S(=O)(c1ccccc1)N(CC(F)(F)F)c1ccc(C(O)(C(F)(F)F)C(F)(F)F)cc1 [T091317]
[1]; [3]
  Population Membrane Permeable-Phenotype (%): 7% and 15%
  Population Mitochondria Different-Phenotype (%): 5% and 0%
  Population Mitotic Cells (%): 50% and 47%
  Population Normal (%): 100%
  Population Pyknosed Nuclei (%): 29% and 31%
  Population Tubulin-Different-Phenotype (%): 28% and 24%
  Total Cell Count: 128 and 204
[1]; [4]
  Population Apoptotic (%): 63% and 37%
  Population Fragmented Nuclei (%): 16% and 18%
  Population Healthy Nuclei (%): 47% and 57%
  Population Hoechst High Intensity Objects (%): 0%
  Population Membrane Permeable-Phenotype (%): 8% and 17%
  Population Mitochondria Different-Phenotype (%): 7% and 4%
  Population Mitotic Cells (%): 36% and 62%
  Population Normal (%): 100% and 99%
  Population Pyknosed Nuclei (%): 35% and 24%
  Population Tubulin-Different-Phenotype (%): 65% and 56%
  Total Cell Count: 145 and 143
[1]; [5]
  Population Apoptotic (%): 75% and 69%
  Population Fragmented Nuclei (%): 10% and 13%
  Population Healthy Nuclei (%): 60% and 54%
  Population Hoechst High Intensity Objects (%): 0%
  Population Membrane Permeable-Phenotype (%): 15% and 14%
  Population Mitochondria Different-Phenotype (%): 0% and 2%
  Population Mitotic Cells (%): 24% and 30%
  Population Normal (%): 100% and 99%
  Population Pyknosed Nuclei (%): 28% and 31%
  Population Tubulin-Different-Phenotype (%): 32% and 24%
  Total Cell Count: 128 and 175
[1]; [6]
  Population Apoptotic (%): 71% and 78%
  Population Fragmented Nuclei (%): 25% and 16%
  Population Healthy Nuclei (%): 46% and 54%
  Population Hoechst High Intensity Objects (%): 1% and 0%
  Population Membrane Permeable-Phenotype (%): 16% and 26%
  Population Mitochondria Different-Phenotype (%): 4%
  Population Mitotic Cells (%): 28% and 21%
  Population Normal (%): 98% and 99%
  Population Pyknosed Nuclei (%): 27% and 28%
  Population Tubulin-Different-Phenotype (%): 69% and 80%
  Total Cell Count: 143 and 134
[2]; [7]
  Population Apoptotic (%): 75% and 39%
  Population Healthy Nuclei (%): 62% and 82%
  Population Hoechst High Intensity Objects (%): 2% and 0%
  Population Mitochondria Different-Phenotype (%): 0% and 1%
  Population Mitotic Cells (%): 25% and 60%
  Population Normal (%): 97% and 100%
  Population Pyknosed Nuclei (%): 10% and 12%
  Population Tubulin-Different-Phenotype (%): 52% and 81%
[2]; [8]
  Population Apoptotic (%): 66% and 45%
  Population Healthy Nuclei (%): 56% and 80%
  Population Hoechst High Intensity Objects (%): 0%
  Population Membrane Permeable-Phenotype (%): 4% and 5%
  Population Mitochondria Different-Phenotype (%): 0% and 2%
  Population Mitotic Cells (%): 33% and 54%
  Population Normal (%): 100%
  Population Pyknosed Nuclei (%): 7% and 13%
  Population Tubulin-Different-Phenotype (%): 40% and 41%
[2]; [3]
  Population Apoptotic (%): 100% and 56%
  Population Healthy Nuclei (%): 58% and 88%
  Population Hoechst High Intensity Objects (%): 3% and 0%
  Population Mitochondria Different-Phenotype (%): 8% and 0%
  Population Normal (%): 96% and 100%
  Population Pyknosed Nuclei (%): 4% and 7%
  Population Tubulin-Different-Phenotype (%): 59% and 82%
[2]; [4]
  Population Apoptotic (%): 57% and 52%
  Population Healthy Nuclei (%): 65% and 78%
  Population Hoechst High Intensity Objects (%): 0%
  Population Membrane Permeable-Phenotype (%): 3% and 4%
  Population Mitochondria Different-Phenotype (%): 0% and 5%
  Population Mitotic Cells (%): 42% and 47%
  Population Normal (%): 100%
  Population Pyknosed Nuclei (%): 14% and 16%
  Population Tubulin-Different-Phenotype (%): 40% and 47%
[2]; [5]
  Population Apoptotic (%): 33% and 36%
  Population Healthy Nuclei (%): 65% and 90%
  Population Hoechst High Intensity Objects (%): 3% and 0%
  Population Membrane Permeable-Phenotype (%): 10% and 1%
  Population Mitochondria Different-Phenotype (%): 10% and 0%
  Population Mitotic Cells (%): 66% and 63%
  Population Normal (%): 96% and 100%
  Population Pyknosed Nuclei (%): 9% and 6%
  Population Tubulin-Different-Phenotype (%): 72% and 84%
[2]; [6]
  Population Apoptotic (%): 79% and 66%
  Population Fragmented Nuclei (%): 5% and 15%
  Population Healthy Nuclei (%): 81% and 70%
  Population Hoechst High Intensity Objects (%): 0%
  Population Membrane Permeable-Phenotype (%): 4% and 2%
  Population Mitochondria Different-Phenotype (%): 3% and 2%
  Population Mitotic Cells (%): 20% and 33%
  Population Normal (%): 100%
  Population Pyknosed Nuclei (%): 13%
  Population Tubulin-Different-Phenotype (%): 58% and 34%
